Data set [1] can be described thus: Selectivity index, ratio of EC50 for hemolytic activity against human RBC to MIC for antibacterial activity against Staphylococcus aureus ATCC 9144. It counts as toxicity. The settings on record: human red blood cells (RBC). In a few lines:
(§1)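 Selectivity index is the RBC haemolysis EC50 divided by the MIC against the E. coli or S. aureus reference strain.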

The nature of data set [2]: Aqueous solubility of the compound in DMSO. Type of data set: physicochemical.
The subject of data set [3] is MRC5. Briefly: Cytotoxicity against human MRC5 cells assessed as reduction in cell viability incubated for 4 hrs by CellTiter 96 Aqueous One Solution Reagent based assay. The note with it: MRC5, 4 h. An outline of the steps:
(§2)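 HepG2 and MRC-5 cells seeded at 35 000 and 15 000 cells/well respectively, then held overnight at 37 °C, 5% CO₂. Compounds in serum-free MEM Earle's applied for 4 h. MTS reagent (CellTiter 96 AQueous One) added for a further 1 h, absorbance read at 485 nm. Survival expressed relative to medium (negative) and Triton X-100 (positive) controls.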

For data set [4], the system named is Staphylococcus aureus. Nature of the data set: Antibacterial activity against Staphylococcus aureus ATCC 9144 cultured in MHB medium assessed as no bacterial growth incubated at 37 degC for 24 hrs by microdilution susceptibility test. Type of data set: functional. The note with it: ATCC 9144, 24 h. An outline of the steps:
(§3)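 Broth microdilution per CLSI M07-A9 with modifications. Inoculum about 2.5–3 x 10⁴ cells/mL in Mueller-Hinton broth, mixed 1:1 with test derivative. DMSO stocks diluted in double-distilled water, final DMSO <1%. Incubation 24 h at 37 °C (20 °C for C. glutamicum). Growth and sterility controls included; oxytetracycline reference.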
For orientation: In broth dilution the organism is exposed to a series of concentrations in liquid medium.

Data set [5] is described as follows: Selectivity index, ratio of EC50 for hemolytic activity against human RBC to MIC for antibacterial activity against Escherichia coli ATCC 25922. The settings on record: human red blood cells (RBC). It counts as toxicity. In a few lines:
as §1

Data set [6] deals with HepG2. Nature of the data set: Cytotoxicity against human HepG2 cells assessed as reduction in cell viability incubated for 4 hrs by CellTiter 96 Aqueous One Solution Reagent based assay. The settings on record: HepG2, 4 h. In a few lines: as §2
Data set [7] relates to Escherichia coli. Briefly: Antibacterial activity against Escherichia coli ATCC 25922 cultured in MHB medium assessed as no bacterial growth incubated at 37 degC for 24 hrs by microdilution susceptibility test. It counts as functional. The note with it: ATCC 25922, 24 h. In a few lines:
as §3

In data set [8] the test system is Erythrocyte. Briefly: Hemolytic activity against human RBC incubated for 1 hr. Type of data set: cell-based. In a few lines:
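Heparinized human blood washed three times in warm PBS and set to 10% hct. Erythrocytes at 1% v/v final, with compound in PBS (DMSO <1%), shaken 1 h at 37 °C and then centrifuged. Supernatant absorbance read at 405 and 545 nm after PBS background subtraction. Haemolysis taken relative to 1% Triton X-100. Three independent replicates, EC50 averaged.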

In data set [9] the test system is Pseudomonas aeruginosa. Briefly: Antibacterial activity against Pseudomonas aeruginosa PA01 DSM 19880 (ATCC 15692) cultured in MHB medium assessed as no bacterial growth incubated at 37 degC for 24 hrs by microdilution susceptibility test. The note with it: PAO1 DSM 19880 (ATCC 15692). Type of data set: functional. In a few lines:
as §3

For data set [10], the system named is Corynebacterium glutamicum. Briefly: Antibacterial activity against Corynebacterium glutamicum ATCC 13032 cultured in MHB medium assessed as no bacterial growth incubated at 20 degC for 24 hrs by microdilution susceptibility test. Type of data set: functional. The settings on record: ATCC 13032, 24 h. In a few lines: as §3

Each structure is given as a SMILES string. In brackets after ≈: the same amount, converted by molar mass. Where only a bound is given, the exact number is not on record here.

The values below come from ChEMBL document CHEMBL4311965, “Antimicrobial activity of amphipathic α,α-disubstituted β-amino amide derivatives against ESBL - CARBA producing multi-resistant bacteria; effect of halogenation, lipophilicity and cationic character” (Eur J Med Chem, 2019).

The EC50 is the concentration at which the effect is half-maximal. As usually defined, the MIC is the lowest concentration found to suppress growth.

Take `N#CC(Cc1ccc(C(F)(F)F)cc1)(Cc1ccc(C(F)(F)F)cc1)C(=O)NCCN`: the selectivity ratio in [1] was found to be 6; in [5], 11. In data set [2], the solubility entry was “Soluble”. Moreover, the values for the half-maximal effective concentration (EC50) in [3], in data set [6] and in [8] were 18 µg/mL (≈ 40.6 µM), 23 µg/mL (≈ 51.9 µM) and 178 µg/mL (≈ 401 µM), respectively. Besides, the minimum inhibitory concentration (MIC) in data set [4] was 32 µg/mL (≈ 72.2 µM); in [7] it was 16 µg/mL (≈ 36.1 µM); in [9], 64 µg/mL (≈ 144 µM); in [10], 8 µg/mL (≈ 18 µM).
For `N#CC(Cc1ccccc1Br)(Cc1ccccc1Br)C(=O)NCCN`, the values for the selectivity ratio in [1] and in data set [5] were 13 and 7, respectively. The solubility entry in [2] is listed as “Soluble”. Besides, the half-maximal effective concentration (EC50) in [3] is 32 µg/mL (≈ 68.8 µM); in data set [6] it was 26 µg/mL (≈ 55.9 µM); in data set [8] it was 211 µg/mL (≈ 454 µM). Also, the MIC was 16 µg/mL (≈ 34.4 µM) in [4], 32 µg/mL (≈ 68.8 µM) in [7], > 64 µg/mL in data set [9] and 32 µg/mL (≈ 68.8 µM) in [10].
`N#CC(Cc1c(F)cccc1F)(Cc1c(F)cccc1F)C(=O)NCCN`: the solubility result in [2] is “Soluble”. The MIC in data set [4], in [7], in data set [9] and in [10] was > 64 µg/mL in each case. In addition, the half-maximal effective concentration (EC50) in data set [6] is > 64 µg/mL.
In the case of `N#CC(Cc1cc(Br)cc(Br)c1)(Cc1cc(Br)cc(Br)c1)C(=O)NCCN`, the MIC in [4], in [7], in data set [9] and in data set [10] was > 64 µg/mL in each case.
As for `CN(C)[C@@H]1C(O)=C(C(N)=O)C(=O)[C@@]2(O)C(O)=C3C(=O)c4c(O)cccc4[C@@](C)(O)[C@H]3[C@H](O)[C@@H]12.Cl` [OXYTETRACYCLINE HYDROCHLORIDE], the MIC in data set [4] worked out at 0.65 µg/mL; in data set [7], 2.5 µg/mL; in data set [9], 20 µg/mL; in data set [10] it was 0.65 µg/mL. Also, in [6], the EC50 is > 64 µg/mL.
Regarding `N#CC(Cc1ccccc1F)(Cc1ccccc1F)C(=O)NCCN`, the solubility result in data set [2] is recorded as “Soluble”. The minimum inhibitory concentration (MIC) in [4] is > 64 µg/mL; in data set [7], 64 µg/mL (≈ 186 µM); in [9], > 64 µg/mL; in data set [10], 16 µg/mL (≈ 46.6 µM). Moreover, in data set [5], the selectivity ratio was determined as 3. Also, the results for the concentration giving a half-maximal response (EC50) in data set [6] and in data set [8] were > 64 µg/mL and 190 µg/mL (≈ 553 µM), respectively.
In the case of `N#CC(Cc1ccccc1C(F)(F)F)(Cc1ccccc1C(F)(F)F)C(=O)NCCN`, the selectivity ratio in data set [1] and in [5] was 6 in each case. Further, the solubility entry in data set [2] is on record as “Soluble”. The results for the concentration for a half-maximal effect (EC50) in data set [3], in data set [6] and in [8] were 27 µg/mL (≈ 60.9 µM), 24 µg/mL (≈ 54.1 µM) and 89 µg/mL (≈ 201 µM), respectively. Further, the minimum inhibitory concentration (MIC) is 16 µg/mL (≈ 36.1 µM) in data set [4], 16 µg/mL (≈ 36.1 µM) in [7], 32 µg/mL (≈ 72.2 µM) in [9] and 8 µg/mL (≈ 18 µM) in [10].
Consider `NCCNC(=O)C(CN)(Cc1cccc2ccccc12)Cc1cccc2ccccc12`, for which the figures for the selectivity ratio in data set [1] and in data set [5] were 23 and 6, respectively. Moreover, the solubility result in data set [2] was “Soluble”. Also, the half-maximal effective concentration (EC50) stood at 9 µg/mL (≈ 21.9 µM) in data set [3] and 90 µg/mL (≈ 219 µM) in data set [8]. Further, the minimum inhibitory concentration (MIC) in data set [4] was 4 µg/mL (≈ 9.72 µM); in data set [7] it was 16 µg/mL (≈ 38.9 µM); in data set [9], 16 µg/mL (≈ 38.9 µM); in data set [10], 2 µg/mL (≈ 4.86 µM).
As for `N#CC(Cc1cc(F)cc(F)c1)(Cc1cc(F)cc(F)c1)C(=O)NCCN`, in [2], the solubility entry is “Soluble”. Moreover, the MIC is > 64 µg/mL in data set [4], > 64 µg/mL in data set [7], > 64 µg/mL in data set [9] and 32 µg/mL (≈ 84.4 µM) in data set [10]. For the same compound, the EC50 is > 64 µg/mL in data set [6] and 208 µg/mL (≈ 548 µM) in data set [8].
`N#CC(Cc1ccc(F)c2ccccc12)(Cc1ccc(F)c2ccccc12)C(=O)NCCN`: in data set [2], the solubility result was “Soluble”. For the same compound, the EC50 in [3] was 4 µg/mL (≈ 9.02 µM); in [6], 12 µg/mL (≈ 27.1 µM); in data set [8], > 500 µg/mL. The MIC was 4 µg/mL (≈ 9.02 µM) in [4], 4 µg/mL (≈ 9.02 µM) in data set [7], 32 µg/mL (≈ 72.2 µM) in data set [9] and 2 µg/mL (≈ 4.51 µM) in data set [10].
For the compound `NCCNC(=O)C(CN)(Cc1cc(F)cc(F)c1)Cc1cc(F)cc(F)c1`, the solubility result in [2] was “Soluble”. The MIC in data set [4] was > 64 µg/mL; in [7], > 64 µg/mL; in data set [9] it was > 64 µg/mL; in [10] it was 64 µg/mL (≈ 167 µM). For the same compound, the EC50 in [6] is > 64 µg/mL; in data set [8], 228 µg/mL (≈ 595 µM).
`NCCNC(=O)C(CN)(Cc1ccccc1F)Cc1ccccc1F`: the solubility result in data set [2] is reported as “Soluble”. Also, the minimal inhibitory concentration (MIC) in data set [4], in [7], in [9] and in data set [10] was > 64 µg/mL throughout. For the same compound, the 50% effective concentration (EC50) in data set [6] is > 64 µg/mL.
For `NCCNC(=O)C(CN)(Cc1ccccc1Br)Cc1ccccc1Br`, the selectivity ratio in [1] and in data set [5] was 4 each time. For the same compound, the solubility result in [2] is listed as “Soluble”. Further, the EC50 in [3] was found to be 56 µg/mL (≈ 119 µM); in data set [6], 48 µg/mL (≈ 102 µM); in [8], 271 µg/mL (≈ 578 µM). For the same compound, the minimum inhibitory concentration (MIC) in data set [4] is 64 µg/mL (≈ 136 µM); in data set [7], 64 µg/mL (≈ 136 µM); in data set [9] it was 64 µg/mL (≈ 136 µM); in [10], 8 µg/mL (≈ 17 µM).
Take `NCCNC(=O)C(CN)(Cc1c(F)cccc1F)Cc1c(F)cccc1F`: in [2], the solubility result is on record as “Soluble”. The MIC in [4], in data set [7], in data set [9] and in data set [10] was > 64 µg/mL each time. Also, in data set [6], the concentration for a half-maximal effect (EC50) is > 64 µg/mL.
